The list is not random: actives were taken first. Their share in the collection is about 4.2%.
CHOP UPR activ: activators of apoptotic CHOP UPR arm, primary screen, cell-based, CHO-CHOP luciferase reporter, luminescence, uHTS; UPR activation; percent of tunicamycin response over DMSO baseline; activation, % at 10 µM; 330,000 compounds, 0.34% hits; AID 449763, 2010;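 active = at 10 µM dose, activation of 40% or more, normalized to positive control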;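 also: 100% = tunicamycin at 10 µg/mL and 0% = DMSO alone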
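assay system = CHO CHOP reporter cells | amount = 500 CHO-CHOP cells per well | buffer or medium = F12 with 10% FBS | incubation = 16-18 h cell attachment, then 6 h compound exposure, 37 °C | detection = luminescence read with Steady-Glo | read-out = percent activation relative to tunicamycin control | controls = tunicamycin high control, DMSO low control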
XBP1 UPR activ: activators of adaptive XBP1 UPR arm, primary screen, cell-based, CHO-XBP1 luciferase reporter, luminescence, uHTS; IRE1-XBP1 UPR activation; percent of tunicamycin response, DMSO as zero; activation, % at 20 µM; 330,000 compounds, 0.33% hits;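 active = versus positive control, 20 µM dose yields 30% or more activation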;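 also: 100% = tunicamycin at 10 µg/mL and 0% = DMSO only wells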
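Material: CHO cell line with stable XBP1 luciferase reporter; schedule: 16-18 h cell attachment at 37 °C, then 6 h compound exposure; signal: glow luminescence from Steady-Glo reagent; medium: serum-containing F12 medium, 10% FBS; benchmarks: tunicamycin 10 µg/mL and vehicle-only wells; read-out: percent activation relative to tunicamycin reference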
ANO1 activ: TMEM16A chloride channel activators or potentiators, primary screen, cell-based, HTS. HEK293 TMEM16A/YFP-H148Q/I152L, iodide quench fluorescence; active compounds read low. B-score at 10 µM. 340,000 compounds, 0.3% hits;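 active = fluorescence-ratio B-score plate-corrected deviation score at least 3 library SD below zero, with starting fluorescence score within 5 deviations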;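 also: channel opened by trigger with iodide after compound preincubation; score built on the fluorescence ratio of max minus min over baseline; more negative score means more quench and so TMEM16A activation or potentiation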
Target sequence (Q8BHY3 whole entry, looked up): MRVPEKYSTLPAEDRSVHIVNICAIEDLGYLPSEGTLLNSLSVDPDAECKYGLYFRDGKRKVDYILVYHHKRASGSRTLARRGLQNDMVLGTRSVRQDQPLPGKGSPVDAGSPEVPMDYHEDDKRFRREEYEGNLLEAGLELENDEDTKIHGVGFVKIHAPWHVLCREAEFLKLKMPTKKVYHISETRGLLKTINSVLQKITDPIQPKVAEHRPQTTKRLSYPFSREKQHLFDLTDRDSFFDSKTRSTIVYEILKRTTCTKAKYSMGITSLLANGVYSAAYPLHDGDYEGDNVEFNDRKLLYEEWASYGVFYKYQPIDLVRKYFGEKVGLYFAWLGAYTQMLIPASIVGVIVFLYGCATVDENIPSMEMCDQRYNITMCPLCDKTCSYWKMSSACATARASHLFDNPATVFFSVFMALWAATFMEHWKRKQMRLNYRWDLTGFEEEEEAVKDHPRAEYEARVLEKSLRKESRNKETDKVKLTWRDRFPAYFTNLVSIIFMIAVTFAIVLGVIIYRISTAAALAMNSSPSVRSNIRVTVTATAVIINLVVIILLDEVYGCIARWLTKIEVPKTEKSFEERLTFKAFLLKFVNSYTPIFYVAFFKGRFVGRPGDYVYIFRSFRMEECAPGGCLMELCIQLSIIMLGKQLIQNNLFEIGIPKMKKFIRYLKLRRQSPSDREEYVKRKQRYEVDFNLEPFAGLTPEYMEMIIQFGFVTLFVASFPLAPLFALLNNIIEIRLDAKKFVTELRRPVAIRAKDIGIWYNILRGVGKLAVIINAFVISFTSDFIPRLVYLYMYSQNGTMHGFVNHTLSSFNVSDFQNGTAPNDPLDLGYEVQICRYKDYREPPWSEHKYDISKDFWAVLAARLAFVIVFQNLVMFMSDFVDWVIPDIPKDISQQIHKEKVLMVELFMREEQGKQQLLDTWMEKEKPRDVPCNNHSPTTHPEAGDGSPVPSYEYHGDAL
CHOP inhibitor: inhibitors of CHOP promoter induction, primary screen, cell-based, unfolded protein response, luciferase reporter; 220,000 compounds, 3.8% hits; CHO-K1 CHOP-promoter luciferase, tunicamycin-induced, 15-18 h; AID 2732, 2010; inhibition, % at 10 µM;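 active = compounds that reduced the stress-induced luciferase reporter signal by more than about 70% of percent inhibition, limit read from the data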;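 also: 0% = tunicamycin plus vehicle and 100% = wells without tunicamycin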
Lipid droplet: inhibitors of hepatocyte lipid droplet formation, primary screen, imaging, high-throughput imaging, BODIPY stain. AML12 mouse hepatocytes, oleate lipid droplets. inhibition, % at 6.5 µM. 240,000 compounds, 0.4% hits;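 active = lipid droplet intensity inhibited by at least 50%, with more than 500 cells counted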
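System: AML12 hepatocytes (mouse). Probe or stimulus: oleic acid at 100 µM to induce lipid droplet formation. Times: overnight treatment with compound plus oleate. Detection: Image-based BODIPY and DAPI two-channel analysis. Evaluation: percent inhibition of filter-corrected integrated lipid droplet intensity per well.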
ANO1 block: TMEM16A chloride channel inhibitors, primary screen, cell-based, HTS; normalized B-score (activity score, 25-100; higher = stronger inhibition) at 10 µM; AID 588511, 2011; 310,000 compounds, 1.2% hits; Anoctamin-1 (Mus musculus), Q8BHY3; HEK293 TMEM16A/YFP iodide influx fluorescence, ionomycin;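 active = ratio plate-corrected score three or more library SD toward inhibition, starting fluorescence score within five deviations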;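 also: score derived from kinetic fluorescence span divided by baseline fluorescence per well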
CHOP UPR conf: activators of apoptotic CHOP UPR arm, confirmation, cell-based, CHO-CHOP luciferase reporter, single concentration | shares compounds with CHOP UPR activ | CHO-CHOP cells, CHOP-luciferase reporter luminescence; percent of tunicamycin response, DMSO as zero | activation, % at 10 µM | 1,000 compounds, 64% hits | AID 463112, 2010; in the data active = activation above about 33%;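 also: 0% = DMSO wells and 100% = tunicamycin 10 µg/mL wells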
Active calls of the source: *; i = inactive; x = not tested or not shown.

SMILES | CHOP UPR activ | XBP1 UPR activ | ANO1 activ | CHOP inhibitor | Lipid droplet | ANO1 block | CHOP UPR conf
C=CCNc1oc(Cc2cccc3ccccc23)nc1C#N | 0 | -2 | i | 48 | x | i | x
CCCCc1cc(=O)oc2cc(OCC(=O)N3CCC(C(=O)O)(c4ccccc4)CC3)ccc12 | 0 | -2 | i | x | -3 | i | x
Cc1ccc(/C=C/C(=O)c2ccc([N+](=O)[O-])o2)cc1 | 189* | -4 | x | x | x | i | 135*
CCc1[nH]nc(C(=O)N/N=C/c2ccncc2)c1C | 1 | -2 | i | x | 1 | i | x
S=C(Nc1ccccn1)c1ccccn1 | 165* | 16 | i | -38 | 7 | i | 126*
Cc1noc2ncnc(Sc3ccc(Br)cc3)c12 | 229* | -11 | i | 13 | 0 | i | 124*
O=C(Nc1cccc(OCC(=O)N2CCOCC2)c1)c1ccc(C(F)(F)F)cc1 | 0 | -6 | i | x | -3 | i | x
O=C(/C=C\c1ccccc1OC(=O)c1ccccc1F)c1cc2ccccc2o1 | 55* | 12 | i | 9 | 10 | i | 287*
CCN(C[C@H]1N[C@@](CC)(C(=O)OC)[C@H]2C(=O)N(Cc3ccccc3)C(=O)[C@@H]12)S(=O)(=O)c1ccc(C(C)(C)C)cc1 | 3 | -1 | x | x | x | x | x
CC(C)c1ccc(/C=C/C(=O)n2nnc3ccccc32)cc1 | 69* | 2 | i | -34 | 5 | i | 17
Cc1cc(C(=O)CCl)c(C)n1CCc1ccc(Cl)cc1 | 234* | 2 | i | -4 | 9 | i | 207*
Cc1ccccc1C(=O)Nc1ccc(N(C)C)c2ccccc12 | 4 | -1 | i | x | -3 | i | x
COc1ccc(NC(=O)c2ccccn2)cc1OC | 5 | 2 | i | 36 | -2 | i | x
N#Cc1c(N)c(C(=O)c2ccccc2)n2c1CCC2 | 54* | 1 | i | 15 | 0 | i | 4
O=c1nc(Nc2cccc(Cl)c2)oc2cc(Cl)oc(=O)c12 | 41* | -2 | i | 5 | 16 | i | 73*
C/C(=N\NC(=O)c1ccccc1OCc1ccc(F)cc1)c1ccccn1 | 109* | 18 | i | x | x | x | 99*
CCc1ccc(OC)c(S(=O)(=O)Nc2ccc(Cc3ccncc3)cc2)c1 | 5 | -1 | i | x | -15 | i | x
CC(=O)Nc1ccc(NS(=O)(=O)c2ccc(Cl)s2)cc1 | 0 | 1 | i | 16 | x | i | x
O=C(CCl)Nc1c2c(nn1-c1ccccc1)CSC2 | 70* | -3 | i | x | -12 | i | 3
CSC(=S)N/N=C(\C)c1ccccc1 | 109* | 2 | i | -122 | 11 | i | 79*
O=C(NCc1cccnc1)c1ccc(COc2ccccc2Br)cc1 | 4 | 3 | i | 44 | 6 | i | x
C/C(=N\OCc1ccc(C#N)cc1)c1ccc(S(=O)(=O)N(C)C)cc1 | 41* | 4 | i | x | -12 | i | 6
Cc1ccc(S(=O)(=O)N2CCN(CC(=O)N/N=C/c3ccco3)CC2)cc1 | -1 | 1 | i | -5 | 11 | i | x
CN(CC(=O)Nc1cccc(F)c1)C(=O)c1ccc(COc2ccccc2)cc1 | 2 | -2 | i | x | x | i | x
COCc1nnc(SCC(=O)NCc2ccccc2)n1-c1ccccc1 | -1 | -2 | i | 11 | -6 | i | x
SMILES | CHOP UPR activ | XBP1 UPR activ | ANO1 activ | CHOP inhibitor | Lipid droplet | ANO1 block | CHOP UPR conf
COc1ccc(CN(C(=S)Nc2ccccc2)C2CC(=O)N(c3ccccc3)C2=O)cc1 (stereo not given) | 0 | 6 | i | 2 | 2 | i | x
COc1ccc(C(=O)OCC(=O)Nc2nc3c(F)c(F)c(F)cc3s2)cc1OC | 1 | 1 | i | -11 | 0 | i | x
COc1ccc(/C=C2\CN(Cc3ccccc3)C/C(=C\c3ccc(OC)c(O)c3)C2=O)cc1O | 51* | -8 | i | x | -22 | i | 43*
CC(NC(=O)C1CCN(C(=O)c2ccc(F)cc2)CC1)c1ccc(-n2ccnc2)cc1 (stereo not given) | 1 | 2 | i | x | x | x | x
CN(C)S(=O)(=O)c1cccc(NC(=O)CSc2cccc3cccnc23)c1 | 162* | -5 | i | x | -23 | i | 246*
O=C(OCCc1ccccc1)c1cc(O)c(O)c(O)c1 | 118* | 12 | i | x | x | i | 11
O=C1C=C(Nc2ccc(F)cc2)c2ccccc2C1=O | 62* | 2 | i | x | x | x | 9
CCOC(=O)c1c(CSC(=N)N)n(-c2ccc(C)cc2)c2cc(Br)c(OC(C)=O)cc12 | 56* | -6 | i | -13 | x | 100* | 73*
CC(C)CNC(=O)c1coc(=O)c(Br)c1 | 175* | -6 | i | x | -26 | i | 70*
O=C1C(CSCc2ccccc2)NC(=S)N1c1ccccc1 (stereo not given) | 52* | 1 | i | -74 | -1 | i | 34*
CC(=O)OC1COC(N2CCc3ccccc32)C(OC(C)=O)C1OC(C)=O (stereo not given) | 1 | -3 | i | 34 | -1 | i | x
Cc1cc(C)nc(S/C=C/C(=O)c2ccccc2F)n1 | 73* | 0 | i | 85* | -16 | i | 8
COc1ccc(N2C(=S)N(C(=O)c3ccccc3)C(=Nc3ccccc3)C2=Nc2ccccc2)cc1 | 7 | 0 | i | x | x | i | x
Cc1ccc(C(=O)CSc2nc(N)cc(=O)[nH]2)cc1C | x | -2 | i | x | 1 | i | -1
O=C(Nc1nc2c(F)cc(F)cc2s1)c1ccccn1 | 83* | -2 | i | 79* | -67 | i | 186*
COc1cc(C(=O)Nn2cnnc2)ccc1OC(F)F | -2 | 1 | i | x | 4 | i | x
COc1ccc(C(=O)CSc2nnc(-c3ccc(C)cc3)o2)cc1 | -1 | 4 | i | 4 | -2 | i | x
COC(=O)Nc1nc(-c2ccccc2)c(C(=O)c2ccc(Cl)cc2)s1 | -2 | 16 | i | 12 | -188 | i | x
Clc1ccc(Cc2ccc(Cl)nn2)c(Cl)c1 | -1 | 1 | i | 28 | x | i | x
Cc1ccc(S(=O)(=O)NCCC(=O)Nc2ccncc2)cc1C | 0 | -1 | i | x | x | i | x

Screening results: PubChem BioAssay, several laboratories
